# Screening data from PubChem.
# M1 antag – human M1 muscarinic receptor antagonists, primary screen, CHO-K1 cells, Fluo-8 calcium fluorescence, 1536-well | Muscarinic acetylcholine receptor M1 (Homo sapiens), P11229 | AID 588852, 2011 | actives 1.3% (n = 360,000) | CHO-K1 hM1, ACh EC80 antagonist | inhibition, % at 3 µM;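 active means percent inhibition above its own plate's cutoff, namely the mean of that plate's compound wells plus 3 SD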;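 further: peak over basal fluorescence ratio during 140 s after agonist addition; 0% = ACh EC80 plus DMSO and 100% = DMSO alone without agonist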
# Target sequence (P11229 whole entry, looked up): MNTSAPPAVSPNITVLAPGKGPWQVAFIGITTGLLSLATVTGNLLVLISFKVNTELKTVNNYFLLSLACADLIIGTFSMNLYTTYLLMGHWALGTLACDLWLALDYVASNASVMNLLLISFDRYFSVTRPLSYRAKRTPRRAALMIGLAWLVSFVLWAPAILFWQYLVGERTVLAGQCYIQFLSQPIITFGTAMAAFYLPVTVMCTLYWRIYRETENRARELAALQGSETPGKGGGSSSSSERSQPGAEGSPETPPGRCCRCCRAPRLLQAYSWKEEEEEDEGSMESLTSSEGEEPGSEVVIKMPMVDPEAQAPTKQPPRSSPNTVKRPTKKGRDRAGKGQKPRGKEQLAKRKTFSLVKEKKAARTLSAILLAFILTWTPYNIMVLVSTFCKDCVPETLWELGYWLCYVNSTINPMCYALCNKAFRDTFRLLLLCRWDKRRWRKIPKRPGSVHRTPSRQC
# M5 PAM – human M5 muscarinic receptor positive allosteric modulators, primary screen, CHO-K1 cells, Fluo-8 calcium fluorescence; actives 0.3% (n = 360,000); Muscarinic acetylcholine receptor M5 (Homo sapiens), P08912; activation, % at 3 µM; CHO-K1 hM5, ACh EC20 PAM; 0% = ACh EC20, 100% = ACh EC100;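 active means activation above the run cutoff, the mean activation of all test compounds plus 3 SD, cut at about 18% in these data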
#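 system = human M5 receptor in CHO-K1 cells | reagent = EC20 acetylcholine as agonist stimulus | compound dosing = single-point, 3 µM nominal | incubation = Fluo-8 loading 80 min at 37 °C plus 30 min room temperature | detection = Fluo-8 calcium dye fluorescence, kinetic read | benchmarks = low control EC20 acetylcholine (0%), high control EC100 acetylcholine (100%)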
# CHRM1 PAM – human M1 muscarinic receptor positive allosteric modulators, primary screen, CHO-K1 cells, Fluo-8 calcium fluorescence, 1536-well; CHO-K1 hM1, ACh EC20; 0% = ACh EC20, 100% = maximal ACh; actives 0.088% (n = 360,000); Muscarinic acetylcholine receptor M1 (Homo sapiens), P11229; activation, % at 3 µM; in the data active means activation above about 19%, passing the limit was not always enough
# CHRM5 agonist – human M5 muscarinic receptor agonists, primary screen, CHO-K1 cells, Fluo-8 calcium fluorescence | CHO-K1 hM5 cells; 0% DMSO wells, 100% maximal acetylcholine response | activation, % at 3 µM | actives 0.19% (n = 360,000) | AID 624037, 2012;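 active means activation above the run's mean over test compounds plus 3 SD, cut at about 23% in these data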;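 further: signal is peak over basal fluorescence ratio across the kinetic read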
# M5 antag – human M5 muscarinic receptor antagonists, primary screen, CHO cells, Fluo-8 calcium fluorescence; Muscarinic acetylcholine receptor M5 (Homo sapiens), P08912; CHO-hM5 cells, ACh EC80; inhibition, % at 3 µM; actives 0.59% (n = 360,000); AID 624040, 2012;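 active means inhibition above a per-plate cutoff, the mean of that plate's test compounds plus 3 SD, cut at about 27% in these data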;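 further: 0% = acetylcholine EC80 with DMSO and 100% = DMSO without agonist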
# CHRM1 agonist – human M1 muscarinic receptor agonists, primary screen, Fluo-8 calcium fluorescence, CHO-K1 cells, HTS | AID 588814, 2011 | actives 0.33% (n = 360,000) | Muscarinic acetylcholine receptor M1 (Homo sapiens), P11229 | activation, % at 3 µM | CHO-K1 hM1, agonist mode; 0% DMSO, 100% acetylcholine EC100;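 active means activation above the run's mean compound activation plus 3 SD, cut at about 16% in these data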;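 further: peak over basal fluorescence ratio within a 140 s kinetic read after compound addition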
# Starred values were filed as active, the others as inactive; . = no result shown. Sampled rows, rich in hits. Any-hit rate of the full collection: about 2.2%.
SMILES,M1 antag,M5 PAM,CHRM1 PAM,CHRM5 agonist,M5 antag,CHRM1 agonist
COc1ccc(/C=N/NS(=O)(=O)c2ccccc2)cc1OS(=O)(=O)c1ccc(C)cc1,-36,-9,10,-1,-2,9
CSc1ccc(CN2CCC(C)(Oc3ccc4ccccc4c3)C2)cc1 (stereo unspecified),-8,-8,1,-1,3,-6
O=C(Nc1ccc2c(c1)OCCO2)c1cccc(Cl)c1Cl,-9,-7,6,-7,5,-7
CCOC(=O)[C@@H]1[C@H]2COc3ccccc3[C@H]2N2C(=O)N(c3cccc(C)c3)C(=O)[C@]12C,-6,0,13,-1,0,-1
COC(=O)c1ccc(/C=N/OCC(=O)NC2CCCC(C)C2C)cc1 (stereo unspecified),31*,-49,-13,-4,11,3
N#CC1=C(N)Oc2cc(O)c(Cl)cc2C1c1ccccc1F (stereo unspecified),20,-2,-15,1,-1,26*
CC(C)CN(C(=O)COC(=O)CCCc1c[nH]c2ccccc12)c1c(N)n(Cc2ccccc2)c(=O)[nH]c1=O,-12,-6,12,-2,29*,-2
O=C(Nc1ccccc1)Nc1ccc(F)c([N+](=O)[O-])c1,11,-14,-13,6,27*,2
O=C(N/C(=C/c1cccc([N+](=O)[O-])c1)C(=O)N1CCCCCC1)c1ccco1,-12,-3,9,-3,13,-2
O=S(=O)(c1ccccc1F)N1CCN(c2nc(-c3cccnc3)nc3ccccc23)CC1,27,-25,-9,1,15,-2
O=C(NNC(=S)NCCc1ccccc1)c1ccc(Br)s1,2,-2,8,2,4,-8
O=C(Nc1cc([N+](=O)[O-])ccc1C(=O)NCCN1CCOCC1)c1ccccc1,-3,-5,1,-3,-3,-3
CCC(C)Nc1nc2c(c(=O)n(C)c(=O)n2C)n1Cc1ccc(Cl)cc1 (stereo unspecified),-4,-5,3,-1,1,-3
CCCC(=O)NCC(c1cccs1)S(=O)(=O)c1ccc(C)cc1 (stereo unspecified),-14,-1,2,-6,10,-2
CC(=O)Oc1c(C)cc(Cl)cc1C(=O)Nc1ccc([N+](=O)[O-])cc1Cl,12,-15,-5,9,22,5
CCN(CC)S(=O)(=O)c1ccc(Cl)c(C(=O)Nc2ccc(Cl)cc2[N+](=O)[O-])c1,26,-16,-11,2,30*,-3
COc1ccc(/C=N/OCC(=O)Nc2ccc3c(c2)OCO3)c(OC)c1,-3,0,-4,3,5,-2
O=C(c1ccc(COc2ccc(Br)cc2)o1)N1N=C(C(F)F)CC1(O)C(F)F (stereo unspecified),33*,-19,-25,-7,19,-7
CCOc1ccc(OCc2ccc(C(=O)N3N=C(C(F)F)CC3(O)C(F)F)o2)cc1 (stereo unspecified),9,-6,-6,-6,-3,-7
CC1CCCN(C/C=C/c2ccccc2[N+](=O)[O-])C1 (stereo unspecified),6,-1,-5,-5,2,-15
CN(C(=O)c1ccc(NC(=O)Cc2ccc(NC(=O)C3CCN(C(=O)C4CC4)CC3)cc2)cc1)C1CCCC1,-27,-5,27*,-1,-1,4
CCCNC(=O)c1nnsc1S(=O)c1ccc(Cl)cc1 (stereo unspecified),5,-6,-4,7,16,-5
CCOC(=O)Nc1ccc2c(c1)N(C(=O)N1CCN(C)CC1)c1ccccc1CC2,49*,-16,-16,-11,22,1
Fc1cccc(Cl)c1CSc1nnc(COc2cccc3cccnc23)o1,-1,-7,-9,1,1,-5
COC(=O)C1=C(C)NC(C)=C(C(=O)OC)C1c1ccccc1OCc1c(C)no[n+]1[O-],-13,10,22*,1,-15,-4
SMILES,M1 antag,M5 PAM,CHRM1 PAM,CHRM5 agonist,M5 antag,CHRM1 agonist
COc1ccc(-c2nc(NC(=O)C3=NN(c4cccc(C)c4)C(=O)CC3)sc2C)cc1,18,-1,5,3,2,-4
CCOC(=O)N1CCC(N2CCN(Cc3ccc(F)c(F)c3)C(CCO)C2)CC1 (stereo unspecified),-3,3,1,-9,-2,-12
O=C(CCC(=O)OCc1ccc(C(=O)Oc2ccccc2)cc1)Nc1cccc2ccccc12,-2,4,2,-3,5,-3
COC(=O)Cc1ccc(OC2(C)CCN(Cc3ccccc3)C2)cc1 (stereo unspecified),53*,-10,-26,-3,12,-6
COc1ccc(C(=NNc2ccccc2C(=O)O)c2ccc(OC)cc2)cc1,2,-6,1,-2,10,-5
CCOC(=O)/C(CCC[N+](C)(CC)CC)=N\O,91*,-18,-26,-8,60*,-12
COc1ccc(NC(=O)/C(C#N)=C/C=C/c2ccco2)cc1,8,24*,-2,6,27,-2
CN1CCC(=NNC(=O)C(=O)Nc2ccc(F)cc2)CC1,-5,-4,2,-2,1,-6
CCOc1ccc(NS(=O)(=O)c2ccc(NC(=S)NC(C)=O)cc2)cc1,7,-7,1,25*,3,34*
CCn1ccnc1CNC(=O)c1ccc2oc(CCCc3ccccc3)nc2c1,33*,-32,-21,-5,11,-4
CCNCC(=O)N1c2ccccc2CCc2ccc(NC(=O)OC(C)C)cc21,-18,1,9,-18,2,-8
O=C(Nc1ccccc1)Nc1ccc2snnc2c1,20,-22,-9,7,15,9
O=C(C[C@H]1C/C=C/CC[C@H](Cc2ccc(F)cc2)C(=O)O[C@H](c2ccccc2)CNC1=O)NCCO,2,-3,-1,-1,5,-7
CC(C)C(O)(C#CCN1CCCC1)c1ccccc1 (stereo unspecified),92*,-15,-22,-11,58*,-5
O=C(C[C@H]1CC[C@H](NC(=O)Nc2ccccc2F)[C@@H](CO)O1)NCc1ccc(-c2ccccc2)cc1,.,-2,.,-1,3,.
COc1ccc(/C(N)=N/OC(=O)CCc2ccccc2)cc1OC,2,7,3,-4,-5,-6
